p97 ATPase inh: blocks human p97 ATPase activity | AID 1481 | inhibition, % at 8 µM | 0.42% of 220,000 active | recombinant p97 ATPase, Kinase-Glo ATP luminescence, 3 h; in the data active means inhibition above about 15%;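 further: 0% = DMSO vehicle and 100% = wells lacking enzyme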
DTT redox prof: compounds producing H2O2 with reducing agent – biochemical, NIH compound library profiling, artefact control for MLSCN library redox annotation, primary screen. DTT-dependent redox cycling H2O2, phenol red/HRP absorbance; 100% = 100 µM peroxide control, 0% = buffer. activation, % at 10 µM. 0.03% of 200,000 active. AID 878;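 active means activation of at least 50% relative to the plate's high and low controls in the primary single-dose screen; inactive means activation below 50%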;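 further: compound incubated with DTT at 0.8 mM final as the reducing agent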
ROMK mod: human ROMK K+ channel modulation, primary screen. B-score at 10 µM. 2% of 130,000 active. Tet-inducible ROMK, thallium flux fluorescence; actives lie on both sides. P48048;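 active means signal ratio slope over the read window, or its plate-corrected B-score, at least 3 SD from the plate mean, either direction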;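 further: B-score of the F/F0 ratio slope over 7 to 12 s after thallium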
Target sequence (P48048 whole entry, looked up): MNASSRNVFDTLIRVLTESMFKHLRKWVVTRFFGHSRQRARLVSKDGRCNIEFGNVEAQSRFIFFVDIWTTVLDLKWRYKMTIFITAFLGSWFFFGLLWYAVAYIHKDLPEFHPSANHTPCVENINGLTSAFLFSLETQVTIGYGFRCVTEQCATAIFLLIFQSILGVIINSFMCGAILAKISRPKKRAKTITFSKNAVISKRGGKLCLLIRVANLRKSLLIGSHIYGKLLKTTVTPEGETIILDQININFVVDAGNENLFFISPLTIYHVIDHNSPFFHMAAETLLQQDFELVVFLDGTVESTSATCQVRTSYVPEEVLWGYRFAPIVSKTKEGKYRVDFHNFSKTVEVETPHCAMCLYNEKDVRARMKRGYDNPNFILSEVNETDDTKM
KCC2 mod: modulates chloride dependent transport by human KCC2 | KCC2 cells, thallium flux FluoZin-2 fluorescence | B-score of Tl+ flux slope (higher = more flux/activation; lower = inhibition) at 10 µM | 2.2% of 190,000 active | Q9H2X9;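 active means thallium flux slope and its plate-corrected score both differing from the plate sample mean at a set confidence after two filtering rounds, in either direction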;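 further: slope of fluorescence scaled to starting intensity during 10 to 20 s after thallium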
Mdm2 ligase inh: Mdm2 E3 ligase (human) inhibition. Q00987. signal enhancement, % at 5 µM. cell-based MDM2 ubiquitination luciferase reporter, 2 h; 0 = plate control, 100 = twice control, blank-subtracted. 0.11% of 210,000 active;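 active means signal enhancement of 30% or more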;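 further: luminescence tracks abundance of the self-degrading MDM2-luciferase fusion protein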
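Timing – 2 h compound exposure at 37 °C · Assay system – mammalian cells stably expressing self-ubiquitinating, self-degrading MDM2 E3–luciferase fusion · Amount – 2000 cells seeded into each well · Measure – % luminescence enhancement versus blank-corrected plate control mean · Measured by – SteadyLite luminescence, 15 min reagent step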
PKD1 kinase inh: PKD1 (human) kinase inhibition. Q15139. PKD1 kinase fluorescence polarization assay. inhibition, % (no concentration beside the values). 0.056% of 200,000 active. AID 797; in the data active means inhibition above about 50%
ROMK retest: retested hit modulating human ROMK potassium channel. shares compounds with ROMK mod. 54% of 3,000 active. ROMK thallium flux, fluorescence ratio; stronger effect = lower value. AID 1917. normalized thallium flux (F/F0 slope) at 10 µM;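 active means Flux at 10 µM at least 3 SD below or above vehicle control mean in one or both replicates; inconclusive means no clear call, values can overlap the other calls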
Starred values were filed as active, the others as inactive; i = inactive; ? = inconclusive; nt = no result given. In the library only some 3.4% were active in any assay of this set; here they are far more common.

SMILES	p97 ATPase inh	DTT redox prof	ROMK mod	KCC2 mod	Mdm2 ligase inh	PKD1 kinase inh	ROMK retest
Cc1ccc(C(=O)NC(=S)NCc2cccnc2)cc1C	2	0	-0.96	0.34	-4	-4	nt
COc1cc(OC)c(C2=NOC(C(=O)NCc3cccs3)C2)cc1Cl (stereo not given)	5	-1	2.7	-0.66	-6	4	nt
CC1(C)CC(=O)C2=C(C1)OC(N)=C(C#N)C2CCc1ccccc1 (stereo not given)	0	0	-5.1*	0.019	-8	6	0.072
COCCOC(=O)/C(=C\c1cc(C(C)(C)C)c(O)c(C(C)(C)C)c1)C(C)=O	-4	nt	nt	-0.98	-6	nt	0.061*
CC(OC(=O)c1ccncc1)C(=O)Nc1cc(S(=O)(=O)N2CCCCC2)ccc1Cl (stereo not given)	1	0	-4.8*	-0.024	nt	7	0.068*
CS(=O)(=O)N1CCN(c2ccccc2NC(=S)NC(=O)c2cccs2)CC1	-6	-1	-0.29	0.98	-7	4	nt
COc1ccccc1Nc1ccc(C(=O)NCc2cccs2)cn1	3	0	nt	-0.12	-11	-4	nt
CCCCCCCCCCCCCCCCn1cc[n+](C)c1	3	-2	-2.2	0.34	-30	-3	0.065*
N#Cc1c(NCc2ccccc2)ccnc1NCc1cccnc1	0	3	nt	0.16	-22	-10	0.073
COc1ccc(Cn2nnnc2C(c2ccc(C)cc2)N2CCN(C3CCCC3)CC2)cc1 (stereo not given)	-1	1	nt	-0.1	-34	-10	0.053*
COc1cccc(C(=O)Nc2cccc(C(=O)N3CCOCC3)c2)c1	3	1	0.02	0.19	1	-9	nt
COc1cc(/C=N/NC(=O)c2cccnc2)ccc1OC(=O)c1ccc([N+](=O)[O-])cc1	1	0	-1	-0.66	-12	3	nt
CCS(=O)(=O)N1CCN(Cc2ccc([N+](=O)[O-])cc2)CC1	-1	1	nt	1.3	-8	2	nt
O=C1/C(=C/c2ccccc2)Nc2ccccc21	7	1	nt	i	-3	-1	0.023*
CCOC(=O)c1sc(=NC(=O)c2ccccc2)n(C)c1C	5	0	-1.3	0.32	-20	-8	nt
CCC(=O)N1CCN(c2ccc(NC(=O)COc3ccccc3Cl)cc2)CC1	-3	0	-0.47	nt	-25	-9	nt
CN(C)CCCNc1oc(/C=C/c2ccccc2)nc1C#N	-5	nt	-0.81	0.048	-8	nt	nt
COc1ccccc1OCc1ccc(C(=O)N(C)C)o1	-2	1	nt	0.34	2	0	0.084
O=C(NC(CCl)c1ccccc1)c1ccc(Cl)cc1 (stereo not given)	0	1	-1.8	-0.12	-6	8	nt
CCN(CC)CCCN(C(=O)c1ccco1)c1nc(-c2ccc(C)cc2)cs1	3	0	-3.5*	0.6	-2	-9	0.057*
CCOc1ccc(C2/C(=C(/O)c3ccccc3)C(=O)C(=O)N2CCCN(C)C)cc1OC (stereo not given)	-6	0	0.053	1.1	nt	4	nt
Cc1c(Nc2cc(Cl)c3nonc3c2[N+](=O)[O-])c(=O)n(-c2ccccc2)n1C	5	1	-4.4*	-2.5	13	1	0.04*
COc1ccc(C(c2c[nH]c3ccccc23)c2c[nH]c3ccccc23)cc1O	4	-2	nt	nt	-16	-3	nt
O=C1OC2(CCCCC2)OC(=O)C1=CNc1nccs1	1	-1	nt	1.2	-11	-13	nt
CCOc1ccc(NC(=O)NC(=O)N(C)S(=O)(=O)c2ccc(C)cc2)cc1	2	0	-2*	0.29	-8	-1	0.077
SMILES	p97 ATPase inh	DTT redox prof	ROMK mod	KCC2 mod	Mdm2 ligase inh	PKD1 kinase inh	ROMK retest
O=C(NCc1nc2ccccc2[nH]1)c1cccs1	9	-1	nt	1.5	-6	-8	nt
COc1ccc(OC)c(-c2csc(N(Cc3ccco3)C(=O)c3cccs3)n2)c1	0	4	nt	-0.34	-16	-6	nt
CCOC(=O)CSC1=NC(=O)/C(=C/c2ccc(Br)cc2)S1	8	0	-0.72	0.023	5	-5	0.061*
O=C(CN1CCCC1)OCCCc1ccccc1	3	0	0.1	-0.13	13	-5	nt
COc1ccccc1CN(Cc1nc2ccccc2c(=O)[nH]1)C(=O)Nc1ccc(C)cc1	2	0	0.6	nt	2	-6	nt
CN(C)c1ccnc(NCc2ccccc2)c1C#N	0	0	nt	0.32	-7	-4	nt
CCOC(=O)C1CCCN(C(=O)c2cn(CC)c(=O)c3cc(OC)c(OC)cc23)C1 (stereo not given)	-2	-2	nt	0.27	-1	-1	0.073
COc1ccc(NC(=O)c2ccc(-c3ccc(C)c4ccccc34)o2)cc1	3	0	1.7*	0.28	nt	-1	0.075
Cc1cccc2cc(CN(CC3CCCO3)C(=O)c3ccco3)c(=O)[nH]c12 (stereo not given)	6	2	nt	0.0073	-16	1	nt
CCOC(=O)Nc1nc(-c2ccccc2)c(C(=O)c2ccccc2)s1	-3	0	3.6*	-0.88	-15	10	0.082
Cc1nc2ccc(NC(=O)NCCO)cc2s1	-4	0	-0.67	-0.43	-25	-4	nt
N#Cc1c2n(c3c(=O)[nH]cnc13)CCCC2	5	2	nt	-0.87	-44	-6	nt
Cc1csc(SCC(=O)Nc2ccccc2[N+](=O)[O-])n1	2	0	-19*	-0.11	-5	-1	?
CC(C)(C)NCc1cc(Cl)ccc1OCc1cccs1	-5	0	nt	0.5	17	8	nt
Cn1nc(C(=O)NCc2cccs2)c2ccccc2c1=O	7	0	0.0042	0.43	-22	-2	nt
COc1ccc(/C=N/NC(=O)c2cccc(OC(F)(F)C(F)F)c2)cc1O	0	0	1.8*	-0.13	5	4	0.089
CC/C(=N/Nc1cccc(C)c1)c1cnnc(SC)n1	-4	1	-4.1*	0.016	-7	7	?
COc1ccc(NS(=O)(=O)c2ccc(NS(C)(=O)=O)cc2)cc1	-4	-1	-3.2*	nt	-16	0	0.083
O=C(Nc1ccccc1C(=O)Nc1nnc(C(F)(F)F)s1)c1ccccc1Cl	5	nt	nt	0.75	-21	nt	0.061*

Source: PubChem
